In brackets after ≈: the same amount, converted by molar mass.
Legend:
[1] = Compound was evaluated for its relative half life of hydrolysis to meropenem by partially purified porcine renal dihydropeptidase-I (DHP-I); format: functional; conditions: Sus scrofa
Klebsiella aerogenes = assay: Antibacterial activity against Klebsiella aerogenes 1522E; format: functional
Outline: (§1)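 MIC was determined by agar dilution on Mueller–Hinton medium.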

Staphylococcus aureus [2] = assay: Antibacterial activity against Staphylococcus aureus 503; format: functional
Pseudomonas aeruginosa [3] = assay: Antibacterial activity against Pseudomonas aeruginosa 1592E
Pseudomonas aeruginosa [4] = assay: Antibacterial activity against Pseudomonas aeruginosa 1771M; format: functional; outline: as §1
Escherichia coli [5] = assay: Antibacterial activity against Escherichia coli 1507E; format: functional; outline: as §1
Pseudomonas aeruginosa [6] = assay: Antibacterial activity against Pseudomonas aeruginosa 9027; format: functional; outline: as §1
Salmonella typhimurium [7] = assay: Antibacterial activity against Salmonella Typhimurium; format: functional, Salmonella enterica subsp. enterica serovar Typhimurium; conditions: Salmonella enterica; outline: as §1
Escherichia coli [8] = assay: Antibacterial activity against Escherichia coli 078; format: functional; outline: as §1
Enterobacter cloacae [9] = assay: Antibacterial activity against Enterobacter cloacae 1321E; format: functional; outline: as §1
Staphylococcus aureus [10] = assay: Antibacterial activity against Staphylococcus aureus 285; format: functional
Streptococcus pyogenes = assay: Antibacterial activity against Streptococcus pyogenes 308A; format: functional
Staphylococcus aureus [11] = assay: Antibacterial activity against Staphylococcus aureus SG 511; format: functional
Pseudomonas aeruginosa [12] = assay: Compound was evaluated for its antibacterial activity against Pseudomonas aeruginosa 2 MDR; format: functional
Escherichia coli [13] = assay: Compound was evaluated for its antibacterial activity against Escherichia coli DC 0; format: functional
Escherichia coli [14] = assay: Compound was evaluated for its antibacterial activity against Escherichia coli CCARM 1116 MDR; format: functional
Escherichia coli [15] = assay: Compound was evaluated for its antibacterial activity against Escherichia coli CCARM 1111 MDR; format: functional
Klebsiella pneumoniae [16] = assay: Compound was evaluated for its antibacterial activity against Klebsiella pneumoniae 3 ESBL; format: functional
Pseudomonas aeruginosa [17] = assay: Compound was evaluated for its antibacterial activity against Pseudomonas aeruginosa ATCC 27853; format: functional
Escherichia coli [18] = assay: Compound was evaluated for its antibacterial activity against Escherichia coli CCARM 1117 MDR; format: functional
Klebsiella pneumoniae [19] = assay: Compound was evaluated for its antibacterial activity against Klebsiella pneumoniae 5 ESBL; format: functional
Escherichia coli [20] = assay: Compound was evaluated for its antibacterial activity against Escherichia coli CCARM 1110 MDR; format: functional
Klebsiella pneumoniae [21] = assay: Compound was evaluated for its antibacterial activity against Klebsiella pneumoniae 2 ESBL; format: functional
Pseudomonas aeruginosa [22] = assay: Compound was evaluated for its antibacterial activity against Pseudomonas aeruginosa 3 MDR; format: functional
Enterobacter cloacae [23] = assay: Compound was evaluated for its antibacterial activity against Enterobacter cloacae P99; format: functional
Salmonella enteritidis [24] = assay: Compound was evaluated for its antibacterial activity against […] enteritidis 3; format: functional, Salmonella enterica subsp. enterica serovar Enteritidis; conditions: Salmonella enterica
Escherichia coli [25] = assay: Compound was evaluated for its antibacterial activity against Escherichia coli ATCC 25922; format: functional
Klebsiella pneumoniae [26] = assay: Compound was evaluated for its antibacterial activity against Klebsiella pneumoniae
Klebsiella oxytoca = assay: Compound was evaluated for its antibacterial activity against Klebsiella oxytoca 1082E; format: functional
Klebsiella pneumoniae [27] = assay: Compound was evaluated for its antibacterial activity against Klebsiella pneumoniae 10 ESBL; format: functional
Salmonella typhimurium [28] = assay: Compound was evaluated for its antibacterial activity against Salmonella Typhimurium 1; format: functional, Salmonella enterica subsp. enterica serovar Typhimurium; conditions: Salmonella enterica
Escherichia coli [29] = assay: Compound was evaluated for its antibacterial activity against Escherichia coli CCARM 1113 MDR; format: functional
Salmonella enteritidis [30] = assay: Compound was evaluated for its antibacterial activity against […] enteritidis; format: functional, Salmonella enterica subsp. enterica serovar Enteritidis; conditions: Salmonella enterica
Shigella sonnei = assay: Compound was evaluated for its antibacterial activity against Shigella sonnei ATCC 9290; format: functional
Escherichia coli [31] = assay: Compound was evaluated for its antibacterial activity against Escherichia coli TEM; format: functional
Escherichia coli [32] = assay: Compound was evaluated for its antibacterial activity against Escherichia coli DC 2; format: functional
Escherichia coli [33] = assay: Compound was evaluated for its antibacterial activity against Escherichia coli CCARM 1112 MDR; format: functional
Klebsiella pneumoniae [34] = assay: Compound was evaluated for its antibacterial activity against Klebsiella pneumoniae 4 ESBL; format: functional
Klebsiella pneumoniae [35] = assay: Compound was evaluated for its antibacterial activity against Klebsiella pneumoniae; remark: listed apart in the source
Pseudomonas aeruginosa [36] = assay: Compound was evaluated for its antibacterial activity against Pseudomonas aeruginosa 1 MDR; format: functional
Klebsiella pneumoniae [37] = assay: Compound was evaluated for its antibacterial activity against Klebsiella pneumoniae 9 ESBL; format: functional
Salmonella enteritidis [38] = assay: Compound was evaluated for its antibacterial activity against […] enteritidis 1; format: functional, Salmonella enterica subsp. enterica serovar Enteritidis; conditions: Salmonella enterica
Escherichia coli [39] = assay: Compound was evaluated for its antibacterial activity against Escherichia coli CCARM 1108 MDR; format: functional
Klebsiella pneumoniae [40] = assay: Compound was evaluated for its antibacterial activity against Klebsiella pneumoniae 1 ESBL; format: functional
Escherichia coli [41] = assay: Compound was evaluated for its antibacterial activity against Escherichia coli CCARM 1115 MDR; format: functional
Escherichia coli [42] = assay: Compound was evaluated for its antibacterial activity against Escherichia coli 0157:H7; format: functional
Escherichia coli [43] = assay: Compound was evaluated for its antibacterial activity against Escherichia coli CCARM 1114 MDR; format: functional
Salmonella typhimurium [44] = assay: Compound was evaluated for its antibacterial activity against Salmonella Typhimurium; format: functional, Salmonella enterica subsp. enterica serovar Typhimurium; conditions: Salmonella enterica
Shigella flexneri = assay: Compound was evaluated for its antibacterial activity against Shigella flexneri ATCC 9199; format: functional
Salmonella typhimurium [45] = assay: Compound was evaluated for its antibacterial activity against Salmonella Typhimurium 2; format: functional, Salmonella enterica subsp. enterica serovar Typhimurium; conditions: Salmonella enterica
Klebsiella pneumoniae [46] = assay: Compound was evaluated for its antibacterial activity against Klebsiella pneumoniae 6 ESBL; format: functional
Salmonella enteritidis [47] = assay: Compound was evaluated for its antibacterial activity against […] enteritidis 2; format: functional, Salmonella enterica subsp. enterica serovar Enteritidis; conditions: Salmonella enterica
Escherichia coli [48] = assay: Compound was evaluated for its antibacterial activity against Escherichia coli CCARM 1109 MDR; format: functional

SMILES: CCOC(=O)C1CN(C(=O)[C@@H]2C[C@H](SC3=C(C(=O)O)N4C(=O)[C@H]([C@@H](C)O)[C@H]4[C@H]3C)CN2)C/C1=N\O (some centres not stated)
- relative t1/2 (DHP-I hydrolysis vs meropenem) [1]: 0.26
- MIC (Klebsiella aerogenes): 0.049 µg/mL (≈ 0.096 µM)
- MIC (Staphylococcus aureus [2]): 0.195 µg/mL (≈ 0.382 µM)
- MIC (Pseudomonas aeruginosa [3]): 3.12 µg/mL (≈ 6.12 µM)
- MIC (Pseudomonas aeruginosa [4]): 0.391 µg/mL (≈ 0.766 µM)
- MIC (Escherichia coli [5]): 0.049 µg/mL (≈ 0.096 µM)
- MIC (Pseudomonas aeruginosa [6]): 6.25 µg/mL (≈ 12.2 µM)
- MIC (Salmonella typhimurium [7]): 0.049 µg/mL (≈ 0.096 µM)
- MIC (Escherichia coli [8]): 0.013 µg/mL (≈ 0.0255 µM)
- MIC (Enterobacter cloacae [9]): 0.025 µg/mL (≈ 0.049 µM)
- MIC (Staphylococcus aureus [10]): 0.391 µg/mL (≈ 0.766 µM)
- MIC (Streptococcus pyogenes): 0.013 µg/mL (≈ 0.0255 µM)
- MIC (Staphylococcus aureus [11]): 0.195 µg/mL (≈ 0.382 µM)

SMILES: C[C@@H](O)[C@H]1C(=O)N2C(C(=O)O)=C(S[C@@H]3CN[C@H](C(=O)N4C/C(=N\O)C(CN)C4)C3)[C@H](C)[C@H]12 (some centres not stated)
- relative t1/2 (DHP-I hydrolysis vs meropenem) [1]: 0.31
- MIC (Klebsiella aerogenes): 0.098 µg/mL (≈ 0.21 µM)
- MIC (Staphylococcus aureus [2]): 0.098 µg/mL (≈ 0.21 µM)
- MIC (Pseudomonas aeruginosa [3]): 0.098 µg/mL (≈ 0.21 µM)
- MIC (Pseudomonas aeruginosa [4]): 0.098 µg/mL (≈ 0.21 µM)
- MIC (Escherichia coli [5]): 0.049 µg/mL (≈ 0.105 µM)
- MIC (Pseudomonas aeruginosa [6]): 0.195 µg/mL (≈ 0.417 µM)
- MIC (Salmonella typhimurium [7]): 0.098 µg/mL (≈ 0.21 µM)
- MIC (Escherichia coli [8]): 0.025 µg/mL (≈ 0.0535 µM)
- MIC (Enterobacter cloacae [9]): 0.049 µg/mL (≈ 0.105 µM)
- MIC (Staphylococcus aureus [10]): 0.195 µg/mL (≈ 0.417 µM)
- MIC (Streptococcus pyogenes): 0.002 µg/mL (≈ 0.00428 µM)
- MIC (Staphylococcus aureus [11]): 0.098 µg/mL (≈ 0.21 µM)

SMILES: CO/N=C1/CCN(C(=O)[C@@H]2C[C@H](SC3=C(C(=O)O)N4C(=O)[C@H]([C@@H](C)O)[C@H]4[C@H]3C)CN2)C1
- MIC (Klebsiella aerogenes): 0.049 µg/mL (≈ 0.108 µM)
- MIC (Pseudomonas aeruginosa [3]): 3.12 µg/mL (≈ 6.91 µM)
- MIC (Pseudomonas aeruginosa [4]): 0.781 µg/mL (≈ 1.73 µM)
- MIC (Escherichia coli [5]): 0.049 µg/mL (≈ 0.108 µM)
- MIC (Pseudomonas aeruginosa [6]): 0.391 µg/mL (≈ 0.864 µM)
- MIC (Salmonella typhimurium [7]): 0.098 µg/mL (≈ 0.217 µM)
- MIC (Escherichia coli [8]): 0.049 µg/mL (≈ 0.108 µM)
- MIC (Enterobacter cloacae [9]): 0.049 µg/mL (≈ 0.108 µM)

SMILES: C[C@@H](O)[C@H]1C(=O)N2C(C(=O)O)=C(S[C@@H]3CN[C@H](C(=O)N(C)C)C3)[C@H](C)[C@H]12 [MEROPENEM]
- MIC (Pseudomonas aeruginosa [12]): 8 µg/mL (≈ 20.9 µM)
- MIC (Escherichia coli [13]): 0.03 µg/mL (≈ 0.0782 µM)
- MIC (Escherichia coli [14]): 0.03 µg/mL (≈ 0.0782 µM)
- MIC (Escherichia coli [15]): 0.016 µg/mL (≈ 0.0417 µM)
- MIC (Klebsiella pneumoniae [16]): 0.06 µg/mL (≈ 0.156 µM)
- MIC (Pseudomonas aeruginosa [17]): 0.5 µg/mL (≈ 1.3 µM)
- MIC (Escherichia coli [18]): 0.03 µg/mL (≈ 0.0782 µM)
- MIC (Klebsiella pneumoniae [19]): 0.016 µg/mL (≈ 0.0417 µM)
- relative t1/2 (DHP-I hydrolysis vs meropenem) [1]: 1
- MIC (Klebsiella aerogenes): 0.049 µg/mL (≈ 0.128 µM)
- MIC (Escherichia coli [20]): 0.016 µg/mL (≈ 0.0417 µM)
- MIC (Klebsiella pneumoniae [21]): 0.03 µg/mL (≈ 0.0782 µM)
- MIC (Pseudomonas aeruginosa [22]): 8 µg/mL (≈ 20.9 µM)
- MIC (Staphylococcus aureus [2]): 0.098 µg/mL (≈ 0.256 µM)
- MIC (Enterobacter cloacae [23]): 0.03 µg/mL (≈ 0.0782 µM)
- MIC (Pseudomonas aeruginosa [3]): 0.195 µg/mL (≈ 0.509 µM)
- MIC (Salmonella enteritidis [24]): 0.03 µg/mL (≈ 0.0782 µM)
- MIC (Pseudomonas aeruginosa [4]): 0.049 µg/mL (≈ 0.128 µM)
- MIC (Escherichia coli [25]): 0.016 µg/mL (≈ 0.0417 µM)
- MIC (Klebsiella pneumoniae [26]): 0.06 µg/mL (≈ 0.156 µM)
- MIC (Klebsiella oxytoca): 0.06 µg/mL (≈ 0.156 µM)
- MIC (Klebsiella pneumoniae [27]): 0.016 µg/mL (≈ 0.0417 µM)
- MIC (Salmonella typhimurium [28]): 0.03 µg/mL (≈ 0.0782 µM)
- MIC (Escherichia coli [29]): 0.03 µg/mL (≈ 0.0782 µM)
- MIC (Salmonella enteritidis [30]): 0.016 µg/mL (≈ 0.0417 µM)
- MIC (Shigella sonnei): 0.03 µg/mL (≈ 0.0782 µM)
- MIC (Escherichia coli [5]): 0.025 µg/mL (≈ 0.0652 µM)
- MIC (Escherichia coli [31]): 0.016 µg/mL (≈ 0.0417 µM)
- MIC (Pseudomonas aeruginosa [6]): 0.195 µg/mL (≈ 0.509 µM)
- MIC (Escherichia coli [32]): 0.03 µg/mL (≈ 0.0782 µM)
- MIC (Escherichia coli [33]): 0.016 µg/mL (≈ 0.0417 µM)
- MIC (Salmonella typhimurium [7]): 0.049 µg/mL (≈ 0.128 µM)
- MIC (Klebsiella pneumoniae [34]): 0.016 µg/mL (≈ 0.0417 µM)
- MIC (Klebsiella pneumoniae [35]): 0.06 µg/mL (≈ 0.156 µM)
- MIC (Pseudomonas aeruginosa [36]): 1 µg/mL (≈ 2.61 µM)
- MIC (Escherichia coli [8]): 0.025 µg/mL (≈ 0.0652 µM)
- MIC (Klebsiella pneumoniae [37]): 0.03 µg/mL (≈ 0.0782 µM)
- MIC (Enterobacter cloacae [9]): 0.025 µg/mL (≈ 0.0652 µM)
- MIC (Salmonella enteritidis [38]): 0.016 µg/mL (≈ 0.0417 µM)
- MIC (Staphylococcus aureus [10]): 0.195 µg/mL (≈ 0.509 µM)
- MIC (Streptococcus pyogenes): 0.013 µg/mL (≈ 0.0339 µM)
- MIC (Escherichia coli [39]): 0.03 µg/mL (≈ 0.0782 µM)
- MIC (Klebsiella pneumoniae [40]): 0.03 µg/mL (≈ 0.0782 µM)
- MIC (Escherichia coli [41]): 0.016 µg/mL (≈ 0.0417 µM)
- MIC (Escherichia coli [42]): 0.03 µg/mL (≈ 0.0782 µM)
- MIC (Staphylococcus aureus [11]): 0.195 µg/mL (≈ 0.509 µM)
- MIC (Escherichia coli [43]): 0.03 µg/mL (≈ 0.0782 µM)
- MIC (Salmonella typhimurium [44]): 0.03 µg/mL (≈ 0.0782 µM)
- MIC (Shigella flexneri): 0.03 µg/mL (≈ 0.0782 µM)
- MIC (Salmonella typhimurium [45]): 0.016 µg/mL (≈ 0.0417 µM)
- MIC (Klebsiella pneumoniae [46]): 0.03 µg/mL (≈ 0.0782 µM)
- MIC (Salmonella enteritidis [47]): 0.016 µg/mL (≈ 0.0417 µM)
- MIC (Escherichia coli [48]): 0.03 µg/mL (≈ 0.0782 µM)

From ChEMBL document CHEMBL1145884, “Synthesis and biological activity of novel 1beta-methylcarbapenems with oxyiminopyrrolidinylamide moiety” (2003)
